Among the data in ChEMBL document CHEMBL1156176, “Total synthesis, antiprotozoal and cytotoxicity activities of rhuschalcone VI and analogs” (Bioorg Med Chem, 2010) are Activity, LC50 and CC50 values, retold here.

Structures are written as SMILES. Converted amounts (≈) assume the structure as drawn.

Data set [1] can be described thus: Cytotoxicity against BHK cells at 100 ug/ml after 48 hrs by MTT assay. The data set is classed as cell-based, Mesocricetus auratus. Conditions: hamster; for Activity: bhk, 48 h. The method, boiled down:
(§1)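 BHK cells (DMEM/F10 1:1, 10% fetal calf serum, penicillin/streptomycin, 37 °C/5% CO2) at 1 × 10^5/mL, adhered overnight, exposed 48 h to serial dilutions (0.0001–100 µg/mL in figure). MTT for 4 h, DMSO solubilisation, A570; survival vs untreated cells; CC50 from triplicate means ± SD.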
(In general: Tetrazolium dyes change colour on reduction, which living cells bring about.)

For data set [2], the system named is Parabodo caudatus. Description: Antiprotozoal activity against Bodo caudatus after 48 hrs by MTT assay. The class given is functional. The method, boiled down:
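B. caudatus from culture in cereal grass medium diluted 1:1 with water plus E. coli DH5a, kept at 30 °C; adjusted to 1 × 10^5/mL with penicillin, streptomycin and kanamycin added; exposed 48 h to serial dilutions (final 0.0001–1000 µg/mL) at 37 °C/5% CO2; MTT added for 4 h, crystals dissolved in DMSO, A570 read; LC50 from triplicate determinations.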

The test system of data set [3] is Parabodo caudatus. Kind of data set: Antiprotozoal activity against Bodo caudatus hrs by MTT assay. The class given is functional, organism-based. Conditions: TDE = time-dependent effect. The method, boiled down: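 B. caudatus adjusted to 1 × 10^5/mL in growth medium with penicillin/streptomycin/kanamycin, exposed 48 h at 37 °C/5% CO2 to serial dilutions (0.0001–1000 µg/mL final). MTT added for further 4 h, crystals dissolved in DMSO, absorbance 570 nm. LC50 (50% lethal concentration) from mean ± SD of triplicates.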

The subject of data set [4] is Parabodo caudatus. Description: Antiprotozoal activity against Bodo caudatus at 0.6 mg/ml after 24 hrs by MTT assay. The class given is functional. The gist of the method:
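Bodo caudatus (maintained at 30 °C in cereal grass medium diluted 1:1 with water, fed E. coli DH5α, subcultured every 7–12 days); 10,000 protozoa per well with penicillin/streptomycin/kanamycin, exposed 24 h to 0.6 mg/mL final; CuSO4 at same concentration as positive control, 8% DMSO solvent control. MTT added, 2 h, DMSO-dissolved, A570 viability; triplicates; inhibition vs controls.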

A short description of data set [5]: Cytotoxicity against BHK cells after 48 hrs by MTT assay. The class given is cell-based, Mesocricetus auratus. The settings on record: hamster. The gist of the method:
as §1

In the case of `O=C(/C=C/c1ccc(O)c(-c2cc(C(=O)/C=C/c3ccc(O)cc3)c(O)cc2O)c1)c1ccccc1`, the values for the Activity entry (in data set [1]; with Parabodo caudatus [3]; in the data set on Parabodo caudatus [4]) were “Non-toxic”, “tde” and 75%, respectively. In the data set on Parabodo caudatus [2], the LC50 (commonly the concentration lethal to half of the exposed cells or organisms) came to 20.6 µg/mL (≈ 43 µM).

As to `CC(C)=CCc1c(O)ccc(C(=O)/C=C/c2ccc(O)cc2)c1O` [ISOBAVACHALCONE], the midpoint of cytotoxicity in data set [5], the CC50 at 48 h, lay at 86.9 µg/mL (≈ 268 µM). In addition, the LC50 with Parabodo caudatus [2] was 4.36 µg/mL (≈ 13.4 µM). In addition, the Activity result in the data set with Parabodo caudatus [3] is “tde”; in the data set on Parabodo caudatus [4], 75%.

`O=C(/C=C/c1ccc(O)c(-c2cc(C(=O)/C=C/c3ccc(O)cc3)c(O)cc2O)c1)c1ccc(O)cc1O` [RHUSCHALCONE VI]: in data set [1] (BHK cells), it took 97.6 µg/mL (≈ 191 µM) to reach half-maximal cytotoxicity (CC50 at 48 h). Besides, the LC50 with Parabodo caudatus [2] was 53.3 µg/mL (≈ 104 µM). For the same compound, the Activity entry was “tde” in the data set on Parabodo caudatus [3] and 75% with Parabodo caudatus [4].

Take `COc1cc(O)c(C(=O)/C=C/c2ccc(O)cc2)cc1-c1cc(/C=C/C(=O)c2ccc(O)cc2O)ccc1O`: the results for the Activity result (in data set [1]; with Parabodo caudatus [3]; with Parabodo caudatus [4]) were “Non-toxic”, “tde” and 75%, respectively. This compound also had an LC50 in the data set with Parabodo caudatus [2] of 118 µg/mL (≈ 226 µM).
